Entries after “also recorded” stand apart in the source; their conditions may differ. Values belong to the compound of their own block, whether it stands above or below them.
What was measured:
MEF Icmt^−/− cells = experiment: MTT cell viability in MEF Icmt-/- cells; assay type: cell-based; details: for effect on viability in MEF Icmt^−/− cells (in words): MTT; for IC50: read-out: IC50 MEF Icmt^−/−
MEF Icmt^+/+ cells = experiment: MTT cell viability in MEF Icmt+/+ cells; assay type: cell-based
[1] = tested on: GFP-K-Ras localization in Jurkat T cells (E 6.1); experiment: GFP-K-Ras membrane localization in Jurkat T cells; assay type: cell-based; details: 24 h treatment
How it was run: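 Jurkat T cells (E 6.1) expressing GFP-KRas treated 24 h with vehicle, test compound at several concentrations, or 25 μM simvastatin as reference. Cells laid on poly-L-lysine-coated coverslips (100 μg/mL) and fixed in 3.7% formaldehyde for 10 min. Fluorescence microscopy scored by eye in random fields of 100 cells as normal plasma membrane, partial, or complete mislocalization.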

Icmt = Icmt (Homo sapiens, UniProt O60725); experiment: Icmt vapor diffusion assay; assay type: biochemical; details: for Icmt inhibition (in words): vapor diffusion assay; for potency relative to 10u: Icmt inhibition
How it was run: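 Vapor diffusion Icmt methylation assay. Screening at 10 μM inhibitor, with specific activity given as percent of the no-inhibitor AFC control. Test compounds were also run as possible substrates. IC50 was measured in vitro, Ki was calculated from IC50 by the Cheng–Prusoff method, and inhibition mode was set by further biochemical evaluation.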

Chain of Icmt (O60725 whole entry, the tested form may be a part): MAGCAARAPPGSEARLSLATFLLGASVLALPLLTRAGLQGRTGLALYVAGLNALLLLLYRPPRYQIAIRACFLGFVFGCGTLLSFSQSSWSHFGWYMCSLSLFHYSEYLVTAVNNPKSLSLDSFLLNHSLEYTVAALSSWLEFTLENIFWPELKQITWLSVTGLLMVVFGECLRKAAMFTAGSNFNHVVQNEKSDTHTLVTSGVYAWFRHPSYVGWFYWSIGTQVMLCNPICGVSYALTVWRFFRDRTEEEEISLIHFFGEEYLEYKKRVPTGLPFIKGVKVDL

Structure (SMILES): COC(=O)CCSC/C=C(\C)CCn1cc(-c2cccc3ccccc23)nn1 [Compound 10g]
- effect on viability in MEF Icmt^−/− cells (in words) (MEF Icmt^−/− cells): did not affect viability
- IC50 (MEF Icmt^−/− cells): > 100 µM

Structure (SMILES): COC(=O)CCSC/C=C(\C)CCn1cc(CCc2cccc(-c3ccccc3)c2)nn1 [Compound 10o]
- effect on viability in MEF Icmt^−/− cells (in words) (MEF Icmt^−/− cells): did not affect viability
- IC50 (MEF Icmt^−/− cells): > 100 µM
- potency relative to 10n (times less potent) (Icmt; ratio of Icmt IC50): ~30

Structure (SMILES): COC(=O)CCSC/C=C(\C)CCn1cc(CCc2ccccc2-c2ccccc2)nn1 [Compound 10p]
- Icmt inhibition (in words) (Icmt): further reduced inhibitory activity

Structure (SMILES): COC(=O)CCSC/C=C(\C)CCn1cc(COc2ccc(-c3ccccc3)cc2)nn1 [Compound 10q]
- Icmt inhibition (in words) (Icmt): detrimental to inhibition

Structure (SMILES): C/C(=C\CSCCC(=O)O)CCn1cc(CCOC2CCCCO2)nn1 (stereo not drawn) [Compound 11m]
- Icmt inhibition (in words) (Icmt): poor Icmt inhibition

Structure (SMILES): CC(C)=CCC/C(C)=C/CC/C(C)=C/CSc1ccccc1C(=O)O [FTS, S-farnesylthiosalicylic acid, reference compound]
- activity in MEF Icmt^+/+ versus Icmt^−/− cells (in words) (MEF Icmt^+/+ cells): equivalent activity in both cell lines

Further lines, with some results ahead:

- Ki (Icmt): 0.4 µM
- mode of Icmt inhibition (Icmt): competitive inhibitor
- ligand efficiency (in words) (Icmt; compared with POP-3MB): significantly improved ligand efficiency
Structure (SMILES): COC(=O)CCSC/C=C(\C)CCn1cc(CCc2ccc(-c3ccccc3)cc2)nn1 [Compound 10n]
- activity in MEF Icmt^+/+ versus Icmt^−/− cells (in words) (MEF Icmt^+/+ cells): selectively cytotoxic
- IC50 (MEF Icmt^−/− cells): > 100 µM
- GFP-K-Ras membrane localization [1]: decrease in normal membrane localization; also recorded: capable of inducing K-Ras mislocalization
- Icmt inhibition (in words) (Icmt): more potent than the corresponding carboxylate, 11n

- potency relative to 10u (Icmt): approximately twice as potent
Structure (SMILES): COC(=O)CCSC/C=C(\C)CCn1cc(CCc2ccc(-c3ccc(F)cc3)cc2)nn1 [Compound 10s]

- potency relative to 10u (Icmt): approximately twice as potent
Structure (SMILES): COC(=O)CCSC/C=C(\C)CCn1cc(CCc2ccc(-c3cccc(C#N)c3)cc2)nn1 [Compound 10t]

From publication PMC3387282 (ACS medicinal chemistry letters, 2011)
